Data as given in ChEMBL document CHEMBL1133447, “Inhibition of protein synthesis by didemnins: cell potency and SAR” (J Med Chem, 2000).
Starred links: 1 amine or outer side, 2 acyl side, 3 side chain; linkers in the order of their positions; H or OH if unused. Positions of bridges follow the written chain, without caps; N, C: chain ends. Non-standard residues stand in square brackets, D forms with d. Residues, ends and D or L forms follow the SMILES beside them. ξ: configuration not given here. *: point of attachment. X1 = CC[C@H](C)[C@@H](N[*:1])[C@@H](O)CC(=O)O[C@H](C(=O)[C@H](C)C(=O)[*:2])C(C)C; Benzoyl(4-benzoyl) = O=C(c1ccccc1)c1ccc(C(=O)*)cc1; X2 = CC[C@H](C)[C@@H](N[*:1])[C@@H](O)CC(=O)[*:2]; Propanoyl(3-(4-MeO-Ph)) = COc1ccc(CCC(=O)*)cc1; NMeY = CN[C@@H](Cc1ccc(O)cc1)C(=O)O; NMeL = CN[C@@H](CC(C)C)C(=O)O; dHica = CC(C)C[C@@H](O)C(=O)O; dNMeL = CN[C@H](CC(C)C)C(=O)O; pGlu = O=C1CC[C@@H](C(=O)O)N1; NMeV = CN[C@H](C(=O)O)C(C)C; Hiv = CC(C)[C@H](O)C(=O)O; NMeA = CN[C@@H](C)C(=O)O; Lac = C[C@H](O)C(=O)O; OBn = c1ccc(CO*)cc1; Ahx = NCCCCCC(=O)O; ξP = O=C(O)C1CCCN1; βAla = NCCC(=O)O

Species on record: Oryctolagus cuniculus
Assay: In vitro inhibition of protein synthesis in tobacco mosaic virus mRNA-encoded proteins in rabbit reticulocyte lysate
Assay type: functional
In short: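 Cell-free translation in rabbit reticulocyte lysate programmed with tobacco mosaic virus mRNA. Protein synthesis was measured as [³⁵S]methionine incorporation into the encoded proteins across a range of inhibitor concentrations, and IC50 was derived from the concentration dependence.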

Compound | IC50 [µM]
COc1ccc(C[C@@H](C(=O)NCCNC(=O)[C@H](CC(C)C)N(C)C(=O)[C@@H]2CCCN2C(=O)[C@H](C)O)N(C)C(=O)C2CCCN2C(=O)[C@H](CC(C)C)NC(=O)[C@@H](C)NC(=O)OCc2ccccc2)cc1 (stereo not given in full) | 275
COc1ccc(C[C@@H](C(=O)O[C@H](C)[C@H](NC(=O)[C@@H](CC(C)C)N(C)C(=O)[C@@H]2CCCN2C(=O)[C@H](C)O)C(=O)N2CCCCNC(=O)[C@H](C)C(=O)[C@H](C(C)C)OC(=O)C[C@H](O)[C@H]2CC(C)C)N(C)C(C)=O)cc1 | > 1000
CC[C@H](C)[C@H]1NC(=O)[C@@H](NC(=O)[C@@H](CC(C)C)N(C)C(=O)[C@@H]2CCCN2C(=O)[C@H](C)OC(C)=O)[C@@H](C)OC(=O)[C@H](Cc2ccc(OC)cc2)N(C)C(=O)[C@@H]2CCCN2C(=O)[C@H](CC(C)C)NC(=O)[C@@H](C)C(=O)[C@H](C(C)C)OC(=O)C[C@@H]1OC(C)=O | 10
CSCC[C@H](N)C(=O)N[C@@H](CCC(=O)O)C(=O)N[C@@H](Cc1c[nH]cn1)C(=O)N[C@@H](Cc1ccccc1)C(=O)N[C@@H](CCCN=C(N)N)C(=O)N[C@@H](Cc1c[nH]c2ccccc12)C(=O)NCC(=O)O | 4
CC[C@H](C)[C@H]1NC(=O)[C@@H](NC(=O)[C@@H](CC(C)C)N(C)C(=O)[C@@H]2CCCN2C(=O)[C@H](C)O)[C@@H](C)OC(=O)[C@@H]2CCc3ccccc3N2C(=O)[C@@H]2CCCN2C(=O)[C@H](CC(C)C)NC(=O)[C@@H](C)C(=O)[C@H](C(C)C)OC(=O)C[C@@H]1O | 2.7
COc1ccc(C[C@H]2C(=O)O[C@H](C)[C@H](NC(=O)[C@@H](CC(C)C)N(C)C(=O)[C@@H]3CCCN3C(=O)[C@H](C)O)C(=O)N[C@H](C(C)C)[C@@H](O)CC(=O)O[C@@H](C(C)C)C(=O)[C@H](C)C(=O)N[C@@H](CC(C)C)C(=O)N3CCC[C@H]3C(=O)N2C)cc1 | 3
COc1ccc(C[C@H]2C(=O)O[C@H](C)[C@H](NC(=O)[C@@H](CC(C)C)N(C)C(=O)C3CCCN3C(=O)[C@H](C)O)C(=O)N[C@H](C(C)C)[C@@H](O)CC(=O)O[C@@H](C(C)C)C(=O)[C@H](C)C(=O)N[C@@H](CC(C)C)C(=O)N3CCCC3C(=O)N2C)cc1 (stereo not given in full) | 1
COc1ccc(C[C@H]2C(=O)N[C@@H](C)C(=O)N(C)[C@H]3Cc4ccc(cc4)Oc4cc(ccc4OC)C[C@@H](C(=O)N[C@H](C)C(=O)N[C@@H](C)C(=O)N2C)N(C)C3=O)cc1 | 0.05
CC[C@H](C)[C@H]1NC(=O)[C@@H](NC(=O)[C@@H](CC(C)C)N(C)C(=O)C2CCCN2)[C@@H](C)OC(=O)[C@H](Cc2ccc(OC)cc2)N(C)C(=O)C2CCCN2C(=O)[C@H](CC(C)C)NC(=O)[C@@H](C)C(=O)[C@H](C(C)C)OC(=O)C[C@@H]1O (stereo not given in full) | 4.3
CC[C@H](C)[C@H]1NC(=O)[C@@H](NC(=O)[C@@H](CC(C)C)N(C)C(=O)C2C=CCN2C(=O)OC(C)(C)C)[C@@H](C)OC(=O)[C@H](Cc2ccc(OC)cc2)N(C)C(=O)C2CCCN2C(=O)[C@H](CC(C)C)NC(=O)[C@@H](C)C(=O)[C@H](C(C)C)OC(=O)C[C@@H]1O (stereo not given in full) | 5.3
CC[C@H](C)[C@H]1NC(=O)[C@@H](NC(=O)[C@@H](CC(C)C)N(C)C(=O)C2CCCN2C(=O)[C@H](C)O)[C@@H](C)OC(=O)[C@H](CC(C)C)N(C)C(=O)C2CCCN2C(=O)[C@H](CC(C)C)NC(=O)[C@@H](C)C(=O)[C@H](C(C)C)OC(=O)C[C@@H]1O (stereo not given in full) | 9
C=CCOC(=O)N[C@@H](CC(C)C)C(=O)N1CCC[C@H]1C(=O)N(C)[C@@H](Cc1ccc(OC)cc1)C(=O)O[C@H](C)[C@H](NC(=O)[C@@H](CC(C)C)N(C)C(=O)[C@@H]1CCCN1C(=O)[C@H](C)O)C(=O)OCC[Si](C)(C)C | 112
CC[C@H](C)[C@H]1NC(=O)[C@@H](NC(=O)[C@@H](CC(C)C)N(C)C(=O)C2C=CCN2)[C@@H](C)OC(=O)[C@H](Cc2ccc(OC)cc2)N(C)C(=O)C2CCCN2C(=O)[C@H](CC(C)C)NC(=O)[C@@H](C)C(=O)[C@H](C(C)C)OC(=O)C[C@@H]1O (stereo not given in full) | 4.3
CC[C@H](C)[C@H]1NC(=O)[C@@H](NC(=O)[C@@H](CC(C)C)N(C)C(=O)C2CCCN2C(=O)[C@H](C)O)[C@@H](C)OC(=O)[C@H](Cc2ccccc2)N(C)C(=O)C2CCCN2C(=O)[C@H](CC(C)C)NC(=O)[C@@H](C)C(=O)[C@H](C(C)C)OC(=O)C[C@@H]1O (stereo not given in full) | 2.5
CC[C@H](C)[C@H]1NC(=O)[C@@H](NC(=O)[C@@H](CC(C)C)NC)[C@@H](C)OC(=O)[C@H](Cc2ccc(OC)cc2)N(C)C(=O)C2CCCN2C(=O)[C@H](CC(C)C)NC(=O)[C@@H](C)C(=O)[C@H](C(C)C)OC(=O)C[C@@H]1O (stereo not given in full) | 5.4
CC(=O)O[C@H](C)[C@H](NC(=O)[C@H](CC(C)C)N(C)C(=O)[C@@H]1CCCN1C(=O)[C@H](C)O)C(=O)OCc1ccccc1 (H-[Lac]P[NMeL]T(Ac)-OBn) | 276
COc1ccc(CCC(=O)O[C@H](C)[C@H](NC(=O)[C@H](CC(C)C)N(C)C(=O)[C@@H]2CCCN2C(=O)[C@H](C)O)C(=O)OCc2ccccc2)cc1 (H-[Lac]P[NMeL]T(Propanoyl(3-(4-MeO-Ph)))-OBn) | 405
CC[C@H](C)[C@H]1NC(=O)[C@@H](NC(=O)[C@@H](CC(C)C)N(C)C(=O)[C@@H]2CCCN2C(=O)[C@H](C)O)[C@@H](C)OC(=O)[C@H](Cc2ccc(OC)cc2)N(C)C(=O)[C@@H]2CCCN2C(=O)[C@H](CC(C)C)NC(=O)[C@H](C(C)C)OC(=O)C[C@@H]1O (H-[Lac]P[dNMeL]T[X2][Hiv]LP[NMeY](Me); ester 4-C) | 1.3
CC[C@H](C)[C@@H]1NC(=O)[C@@H]2CCCN2C(=O)[C@@H](CC(C)C)OC(=O)CCNC(=O)[C@H](C)N(C)C(=O)[C@H](C(C)C)N(C)C1=O (cyclo(I[NMeV][NMeA][βAla][dHica]P)) | > 1000
CC[C@H](C)[C@H]1NC(=O)[C@@H](NC(=O)[C@@H](CC(C)C)N(C)C(=O)CCCCCNC(=O)c2ccc(C(=O)c3ccccc3)cc2)[C@@H](C)OC(=O)[C@H](Cc2ccc(OC)cc2)N(C)C(=O)C2CCCN2C(=O)[C@H](CC(C)C)NC(=O)[C@@H](C)C(=O)[C@H](C(C)C)OC(=O)C[C@@H]1O (stereo not given in full) ({Benzoyl(4-benzoyl)-Ahx}-[dNMeL]T[X1]L[ξP][NMeY](Me); ester 2-C) | 24
CC[C@H](C)[C@H]1NC(=O)[C@@H](NC(=O)[C@@H](CC(C)C)N(C)C(=O)CNC(=O)c2ccc(C(=O)c3ccccc3)cc2)[C@@H](C)OC(=O)[C@H](Cc2ccc(OC)cc2)N(C)C(=O)C2CCCN2C(=O)[C@H](CC(C)C)NC(=O)[C@@H](C)C(=O)[C@H](C(C)C)OC(=O)C[C@@H]1O (stereo not given in full) ({Benzoyl(4-benzoyl)}-G[dNMeL]T[X1]L[ξP][NMeY](Me); ester 3-C) | 4.5
CC[C@H](C)[C@H]1NC(=O)[C@@H](NC(=O)[C@@H](CC(C)C)N(C)C(=O)c2ccc(C(=O)c3ccccc3)cc2)[C@@H](C)OC(=O)[C@H](Cc2ccc(OC)cc2)N(C)C(=O)C2CCCN2C(=O)[C@H](CC(C)C)NC(=O)[C@@H](C)C(=O)[C@H](C(C)C)OC(=O)C[C@@H]1O (stereo not given in full) ({Benzoyl(4-benzoyl)}-[dNMeL]T[X1]L[ξP][NMeY](Me); ester 2-C) | 4
O=C(O)C1=CC(=C(c2ccc(O)c(C(=O)O)c2)c2ccc(O)c(C(=O)O)c2)C=CC1=O [AURINTRICARBOXYLIC ACID] | 10
C=C(NC(=O)C(=C)NC(=O)c1ccc2c(n1)-c1coc(n1)C(=C)NC(=O)C(=C)NC(=O)c1nc(oc1C)C(=C)NC(=O)C(C(C)(C)O)NC(=O)C(=C)NC(=O)c1nc(oc1C)/C(=C/C)NC(=O)C(C(C)O)NC(=O)c1csc-2n1)C(N)=O (stereo not given) [BERNINAMYCIN] | 600
COc1ccc(C[C@H]2C(=O)N[C@@H](C)C(=O)N(C)[C@@H]3C(=O)N(C)[C@@H](Cc4ccc(O)c(c4)Oc4ccc(cc4)[C@@H]3O)C(=O)N[C@@H](C)C(=O)N[C@@H](C)C(=O)N2C)cc1 [BOUVARDIN] | 0.1
C[C@@H]1C[C@@H]([C@H](O)CC2CC(=O)NC(=O)C2)C(=O)[C@@H](C)C1 [CYCLOHEXIMIDE] | 5
CC[C@H](C)[C@H](NC(=O)[C@H](Cc1ccccc1)NC(=O)[C@H](C)NC(=O)[C@H](CC(=O)O)NC(=O)[C@H](CCCCN)NC(=O)[C@H](CO)NC(=O)[C@@H]1CCCN1C(=O)[C@@H]1CCC(=O)N1)C(=O)NCC(=O)N[C@@H](CC(C)C)C(=O)N[C@@H](CCSC)C(N)=O [ELEDOISIN] ([pGlu]PSKDAFIGLM-NH2) | 500
CC(=O)O[C@H]1C[C@@]2(C)[C@@H](C[C@@H](O)[C@H]3[C@@]4(C)CC[C@@H](O)[C@@H](C)[C@@H]4CC[C@@]32C)/C1=C(\CCC=C(C)C)C(=O)O [FUSIDIC ACID] | 400
C/C1=C\[C@H](C)C[C@H](C)OC(=O)C[C@H](c2ccc(O)cc2)NC(=O)[C@@H](Cc2c(Br)[nH]c3ccccc23)N(C)C(=O)[C@H](C)NC(=O)[C@@H](C)C1 [JASPAMIDE] | > 500
H-ELNFTPNWGT-NH2 | > 1000
